From ChEMBL document CHEMBL4842317, “Discovery of novel 3-hydroxyandrosta-5,7-Diene-17-Carboxylic acid derivatives as anti-inflammatory bowel diseases (IBD) agents” (Eur J Med Chem, 2021) come the findings set out here.

Structures are written as SMILES. Calls of active or inactive are those of the source. The calls are words filed in the database; no cut-off is given here.

For test [1], the system named is RAW264.7. As to the kind of experiment: Antiinflammatory activity against mouse RAW264.7 cells assessed as inhibition of LPS-induced NO production measured after 24 hrs by Griess assay. To be noted: RAW264.7, 24 h. The format is functional, cell-based. The essentials:
(§1)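 RAW 264.7 cells (1 × 10^5 cells/mL) are cultured 24 h, stimulated with LPS (100 ng/mL final), and treated with compounds from 100 μM downward for 24 h in DMEM with 10% FBS. Medium nitrite is measured by Griess reaction (sulfanilamide, naphthylethylenediamine, phosphoric acid, 10 min, room temperature, dark). Mean + SD from three independent experiments.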

Test [2] deals with RAW264.7. Nature of the test: Antiinflammatory activity against mouse RAW264.7 cells assessed as inhibition of LPS-induced NO production at 20 uM after 24 hrs by Griess assay. The test is classed as functional. The method in brief:
as §1

The test system of test [3] is RAW264.7. As to the kind of experiment: Antiinflammatory activity against mouse RAW264.7 cells assessed as decrease in LPS-induced TNF-alpha mRNA expression at 20 uM in presence of LPS by qRT-PCR analysis. The test is classed as functional, cell-based. The essentials:
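RAW 264.7 cells are grown 12 h in six-well plates, then exposed to LPS (100 ng/ml) plus compound for 8 h. Reverse transcription is followed by SYBR Green qPCR with GAPDH as internal control. Relative expression is calculated by 2^-ΔΔCT versus the untreated control. Mean + SD from three independent experiments.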

Test [4] concerns Mus musculus. As to the kind of experiment: Antiinflammatory activity against DSS-induced colitis C57BL/6 mouse model assessed as reduction in scores of stool consistency and bleeding at 20 mg/kg, ip administered for 7 days by immunohistochemistry analysis. The format is functional, organism-based. To be noted: time 7.0 day.
In test [5] the test system is Mus musculus. As to the kind of experiment: Antiinflammatory activity against DSS-induced colitis C57BL/6 mouse model assessed as dispersed CD86-positive cells in colon at 20 mg/kg, ip administered for 7 days by hematoxylin and eosin staining based microscopic analysis. The format is functional, organism-based. To be noted: time 7.0 day. The essentials:
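DSS colitis (3.5% DSS, male C57BL/6 mice, n=5 per group) with 7-day intraperitoneal dosing in saline/castor oil/ethanol/DMSO vehicle. Colons are fixed in formalin, paraffin-embedded and stained with H&E (viewed at 200X). Separately, sections undergo CD86 immunohistochemistry (citrate antigen retrieval, 3% H2O2 block, 1:200 primary and HRP secondary, hematoxylin counterstain) viewed at 400X.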

Regarding `C[C@@H]1C[C@H]2[C@@H]3CCC4=CC(=O)C=C[C@]4(C)[C@@]3(F)[C@@H](O)C[C@]2(C)[C@@]1(O)C(=O)CO` [DEXAMETHASONE], the half-maximal inhibitory concentration (IC50) with RAW264.7 [1] was 14.8 µM. Moreover, the inhibition at 20 µM in the test with RAW264.7 [2] is 93.6%. Further, the outcome in the test with RAW264.7 [3], with Mus musculus [4] and in the test on Mus musculus [5] was Active.
